Screening data deposited in PubChem BioAssay by Broad Institute.
miR-122 sensor = miR-122 Renilla sensor signal increase in Huh7, primary screen, miR-122 inhibitor project, cell-based, single point, plate reader; AID 602342, 2012; actives 0.3% (n = 340,000); Huh7 miR-122 Renilla luciferase sensor, 48 h; neutral wells = 0, positive control = 100; activation (reporter increase), % at 12.5 µM;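 active = mean replicate activation score at least 90 and every replicate individually at or above 90; inconclusive = only one of the two criteria met; inactive = neither criterion met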;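 also: higher luciferase means less miR-122 activity so hits act as miR-122 inhibitors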
Ecoli rRNA inh = reduced GFP signal of wild-type E. coli, primary screen, bacterial rRNA inhibitor project, GFP/RFP fluorescence, OD600, single point. GFP signal change (wild-type ribosome), % (no concentration beside the values). actives 1.6% (n = 350,000). E. coli WT GFP vs humanized-ribosome RFP mutants, 24 h; hits give low values; DMSO median 0, no signal -100;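 active = significant combined selectivity score with lowered wild-type GFP, culture density cut under 30%, mutant RFP and density less affected; inactive = any of these conditions unmet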
Vif imaging = HIV Vif self-association inhibitors, primary screen, imaging, HEK293T, single point; HEK293T cells, Vif self-association by quenched fluorescence, 24 h; inhibition, % at 7.49 µM; actives 0.35% (n = 340,000); in the data active = inhibition above about 50%, passing the limit was not always enough; inconclusive = no clear call, values can overlap the other calls; inactive = below about 31%
S100A4 inh HTS = inhibitors of S100A4-myosin IIA peptide binding, primary screen, biochemical, fluorescence polarization, TAMRA-MyoIIA peptide; Protein S100-A4 (Homo sapiens), P26447; AID 652163, 2013; actives 0.14% (n = 360,000); inhibition, % at 10.7 µM;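 active = mean inhibition of at least 70% across replicates, with every replicate also reaching that level; inconclusive = mean inhibition reaches 70% but some replicates fall short; inactive = mean inhibition below 70%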
Target sequence (P26447 whole entry, looked up): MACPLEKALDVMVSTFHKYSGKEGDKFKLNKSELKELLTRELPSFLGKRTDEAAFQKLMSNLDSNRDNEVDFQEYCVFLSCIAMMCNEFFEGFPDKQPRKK
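Material: S100A4 monomer protein / Buffer or medium: 50 mM HEPES pH 7.2, 10 mM CaCl2, 100 mM KCl / Times: 5 min incubation before reading / Benchmarks: neutral control DMSO, positive control TFP / Reagent: labelled myosin peptide probe, 5 nM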
FN deposit inh = inhibitors of fibronectin matrix deposition, primary screen, AH1F cells, Alexa488-fibronectin fluorescence, plate reader. AH1F fibroblasts, overnight. inhibition, % at 12.6 µM. actives 0.086% (n = 350,000). AID 743247, 2014;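 active = mean inhibition across replicates of 30% or more, regardless of how many single replicates reach that level; inconclusive = mean under 30% yet at least half of replicates reach 30%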;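 also: positive control wells lacked labelled fibronectin entirely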
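Material: AH1F fibroblast monolayer depositing Alexa488-labelled fibronectin into matrix | Input: 10000 AH1F cells/well | Medium: DMEM plus 2% serum, read in PBS | Reagent: Alexa488-fibronectin, 24 nM final in well | Compound dosing: One dose per compound, pinned | Schedule: 1 h adhesion, overnight exposure | Measured by: Fluorescence at 485 nm excitation, 525 nm emission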
Env fusion inh = inhibitors of HIV-1 Env-driven cell-cell fusion, primary screen, HeLa-JRFL effector, CEM21 target cells, luciferase; inhibition, % at 12.3 µM; actives 1.1% (n = 360,000);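 active = mean replicate inhibition score of at least 50 and every replicate individually at or above 50; inconclusive = only one of the two criteria met; inactive = mean below 50 and not all replicates reaching 50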;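 also: 0% = plate neutral controls and 100% = maraviroc near 300 nM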
An asterisk follows results filed as active; ? = inconclusive; . = no result shown; [ ] = remark or other dose. Shown are actives, neighbours in structure and some others; about 2.6% of the full set was active somewhere.

SMILES	miR-122 sensor	Ecoli rRNA inh	Vif imaging	S100A4 inh HTS	FN deposit inh	Env fusion inh
O=C(Nc1ccccc1F)N1C[C@@H]2[C@H](c3ccccc31)[C@H](CO)N2C(=O)C1CCOCC1	0[16.7 µM]	2	.	68	20	.
Cc1ccc(NS(=O)(=O)c2ccc3c(c2)NC(=O)CO3)c(C)c1	12	-6	-4	0	-12	2
CCCCCCCCCCn1c2c(c(=N)c3c1CCC3)CCC2	-66	.	-3	.	3	69*
Fc1ccc(N2CCN(c3nc(CN4CCOCC4)nc4scc(-c5ccccc5)c34)CC2)cc1	.	-25*	-4	-1	-39	15
Cc1onc(-c2c(Cl)cccc2Cl)c1-c1nc2cc(Cl)ccc2c(=O)o1	5	-34*	-3	-3	-18	4
NC(=O)NC(=O)COC(=O)CCCSc1nc2ccccc2s1	3	7	-10	3	-2	13
O=C(COC(=O)c1cccc(F)c1)NC(=O)NC1CCCC1	-3	-5	-1	0	7	1
Cc1ccc(C)c(S(=O)(=O)Nc2ccccc2C(=O)Nc2ccc(S(=O)(=O)Nc3ncccn3)cc2)c1	18	-31*	5	-12	6	-8
COC(=O)/C(=C/Nc1cccc2ccccc12)[N+](=O)[O-]	.	-21*	-5	-6	.	.
COc1cccc(C#Cc2ccc([C@H]3[C@@H](CO)N4C(=O)CN(C(=O)c5ccccc5)C[C@H]34)cc2)c1	.	3	.	9	.	.
CCn1cc(/C=C(\NC(=O)c2ccccc2)C(=O)NCCCn2ccnc2)c2ccccc21	165*	-2	.	-1	10	-30
O=C(C[C@H]1CC[C@H](NC(=O)c2ccc3c(c2)OCO3)[C@H](CO)O1)NCc1ccc(Cl)cc1	.	-7	.	13	.	13[16.7 µM]
COc1ccc(S(=O)(=O)N(C)C[C@@H]2Oc3cc(C4=CCCC4)ccc3S(=O)(=O)N([C@H](C)CO)C[C@H]2C)cc1	-6[16.7 µM]	-2	.	-2	5	26[16.7 µM]
CN1C(=O)c2cc(NC(=O)Cc3ccccc3)ccc2OC[C@H]2O[C@@H](CC(=O)NCC3CC3)CC[C@@H]21	17[16.7 µM]	-4	.	-8	4	-6[16.7 µM]
CC(C)(C)c1cccc(Cn2nnc3ccccc32)c1O	.	-33	-31	-1	1	43
Cc1ccc(S(=O)(=O)Nc2ccc3c(c2)C(=O)N([C@H](C)CO)C[C@@H](C)[C@@H](CN(C)S(=O)(=O)c2cn(C)cn2)O3)cc1	8[16.7 µM]	2	.	-7	.	-31[16.7 µM]
CN(C)CCCNC(=O)C[C@@H]1C=C[C@@H](NC(=O)Cc2cccnc2)[C@H](CO)O1	-25[16.7 µM]	8	.	10	3	12[16.7 µM]
COc1cc(/C=C2/SC(=S)N(Cc3ccccc3)C2=O)ccc1OCC(=O)O	.	-6	1	-1	13	-12
C[C@H](NC(=O)[C@H]1[C@H](CO)[C@H]2Cn3c(cccc3=O)[C@H]2N1CC1CCCCC1)c1ccccc1	.	-8	.	-2	.	.
C[C@@H]1CCCCO[C@@H](CN(C)S(=O)(=O)c2ccc(F)cc2)[C@H](C)CN([C@@H](C)CO)C(=O)c2cc(NC(=O)CCC(F)(F)F)ccc2O1	-7[16.7 µM]	-1	.	9	2	-49[16.7 µM]
CON(C)c1nc(OCCNC(=O)COc2ccc(Cl)cc2C)nc(N(C)C)n1	-6	.	-12	.	0	163*
COc1ccc2c(c1)OC[C@H]1[C@H]2N2C(=O)CN(Cc3ccc(C)cc3)C(=O)[C@@]2(C)[C@H]1c1ccccc1	2	16	1	-2	2	87*
CO[C@@H]1CN(C)C(=O)c2cc(NC(=O)Nc3cccc(F)c3)ccc2OC[C@H](C)NC[C@H]1C	-4[16.7 µM]	0	.	-2	2	.
CN(CC(=O)Nc1ccccc1Cl)C(=O)c1cccc(S(=O)(=O)N2CCN(c3ccc(F)cc3)CC2)c1	-6	-25*	-10	-9	-7	35
NC(=O)C1CCN(C(=O)c2cc3ccccc3cc2O)CC1	.	8	10	9	-6	63*
SMILES	miR-122 sensor	Ecoli rRNA inh	Vif imaging	S100A4 inh HTS	FN deposit inh	Env fusion inh
CSc1nc2ncc(C(=O)O)c(N)n2n1	6	4	51*	-1	7	-1
Cc1cccc(NNC(=O)C(=O)NNc2cccc(C)c2)c1	14	8	-1	2	0	4
Nc1nc(-c2ccccc2)c(N=Nc2ccc(Cl)cc2)s1	.	-42*	-8	0	5	10
CCCCCCCCn1c2c(c(=N)c3ccccc31)CCC2	-16	-59	-3	-2	-7	56*
COc1ccc(OC)c(N(CC(=O)NCCSC2CCCCC2)S(=O)(=O)c2ccccc2)c1	12	9	-11	-1	.	58*
Cc1c(C(=O)NC2CCN(Cc3ccccc3)C2)oc2ccc(Br)cc12 (stereo unspecified)	.	-65	2	-6	-1	12
C[C@H](CO)N1C[C@H](C)[C@@H](CN(C)S(=O)(=O)c2cn(C)cn2)Oc2ccc(NC(=O)Cc3cn(C)c4ccccc34)cc2C1=O	-2[16.7 µM]	-2	.	1	.	.
NC[C@H]1O[C@@H](n2ccc(N)nc2=O)[C@H](O)[C@@H]1O	1	12	-2	8	-6	31
COc1cc(/C=C(\C#N)C(=O)NCCc2ccccc2)cc(OC)c1O	.	-31*	7	1	6	-3
CNC[C@@H]1Oc2ccc(NC(=O)c3ccncc3)cc2C(=O)N([C@H](C)CO)C[C@H]1C	-1[16.7 µM]	0	.	26	-32	-6[16.7 µM]
Cn1nc(C(=O)Nc2ccc(S(=O)(=O)NCc3ccco3)cc2)c2ccccc2c1=O	.	1	.	-7	2	3
Cc1cc(NC(=O)c2cncc(Br)c2)ccc1NC(=O)c1cc2ccccc2o1	-3	3	104*	-4	.	-48
Cc1cc(N)n2ncc(-c3ccc(Cl)cc3)c2n1	-1	.	1	.	.	-194
COCCN(C(=O)CCC(=O)Nc1nccs1)C(C(=O)NC(C)(C)C)c1ccc(C)cc1 (stereo unspecified)	.	1	84*	-8	0	3
COc1cc(NC2c3ccccc3C(=O)N2Cc2ccc3c(c2)OCO3)cc(OC)c1OC (stereo unspecified)	16	-2	9	2	2	87*
O=C1COc2ccc(S(=O)(=O)Nc3ccc(F)cc3)cc2N1	112*	0	-1	-4	5	-2
